According to ChEMBL document CHEMBL1139509, “Design, synthesis, and antipicornavirus activity of 1-[5-(4-arylphenoxy)alkyl]-3-pyridin-4-ylimidazolidin-2-one derivatives” (J Med Chem, 2005):
pIC50: −log10 of the molar value. Blank lines part the entries; values can stand above or below the compound they belong to.

How the values were obtained:
[1] = system: Enterovirus; experiment: Inhibitory concentration against human enterovirus EV71 (2231) genotype C; format: functional, organism-based, Viruses
Summary of the method: (§1)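 CPE-inhibition (neutralization) assay on RD cells seeded at 3 × 10⁵ cells/mL in DMEM/10% FBS and grown 24-30 h to about 90% confluency. Virus (100 TCID50) was mixed with graded compound concentrations and adsorbed 1 h at 37 °C. Cells were overlaid with DMEM, 5% FBS and 2% DMSO, incubated 64 h at 37 °C, then glutaraldehyde-fixed and crystal violet-stained, with A570 read-out. IC50 is 50% CPE reduction versus virus control. Triplicate, at least twice.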

[2] = Cytotoxicity against human rhabdomyosarcoma cells; format: cell-based
Summary of the method: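 RD (rhabdomyosarcoma) cells were exposed to test compounds at various concentrations for 96 h at 37 °C. Viable cells were counted by trypan blue staining. CC50 is the concentration that reduces viability to 50% of the untreated control culture. Triplicate, run at least twice.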

[3] = system: Coxsackievirus; experiment: Inhibitory concentration against Coxsackievirus B3; format: functional, organism-based, Viruses; summary of the method: as §1
[4] = Inhibitory concentration against Echovirus 9; format: functional, Viruses; summary of the method: as §1
[5] = system: Coxsackievirus; experiment: Inhibitory concentration against Coxsackievirus A9; format: functional, organism-based, Viruses; summary of the method: as §1
[6] = Inhibitory concentration against Echovirus 29; format: functional, Viruses; summary of the method: as §1
[7] = system: Enterovirus; experiment: In vitro inhibitory concentration against human enterovirus EV71-4643 strain; format: functional, organism-based, Enterovirus A71; summary of the method: as §1
[8] = system: Coxsackievirus; experiment: Inhibitory concentration against Coxsackievirus A16; format: functional, organism-based, Viruses; summary of the method: as §1
[9] = system: Coxsackievirus; experiment: Inhibitory concentration against Coxsackievirus A10; format: functional, organism-based, Viruses; summary of the method: as §1
[10] = system: Coxsackievirus; experiment: Inhibitory concentration against Coxsackievirus B4; format: functional, organism-based, Viruses; summary of the method: as §1
[11] = system: Enterovirus; experiment: Inhibitory concentration against human enterovirus EV68; format: functional, organism-based, Viruses
[12] = system: Enterovirus; experiment: Ratio of CC50 to that of IC50 against human enterovirus EV71-2231 strain; format: functional, Enterovirus A71
[13] = system: Coxsackievirus; experiment: Inhibitory concentration against Coxsackievirus B1; format: functional, organism-based, Viruses; summary of the method: as §1
[14] = system: Coxsackievirus; experiment: Inhibitory concentration against Coxsackievirus A24; format: functional, organism-based, Viruses; summary of the method: as §1
[15] = system: Coxsackievirus; experiment: Inhibitory concentration against Coxsackievirus B5; format: functional, organism-based, Viruses; summary of the method: as §1
[16] = system: Enterovirus; experiment: Inhibitory concentration against human enterovirus EV71 (1743) genotype B; format: functional, organism-based, Viruses; summary of the method: as §1
[17] = system: rhinovirus A2; experiment: Inhibitory concentration against Human rhinovirus 2; format: functional, organism-based, human rhinovirus type 2; settings: Rhinovirus A; summary of the method: as §1
[18] = system: Coxsackievirus; experiment: Inhibitory concentration against Coxsackievirus B6; format: functional, organism-based, Viruses; summary of the method: as §1
[19] = Inhibitory concentration against Human rhinovirus 14; format: functional, human rhinovirus type 14; summary of the method: as §1
[20] = system: Enterovirus; experiment: In vitro inhibitory concentration against human enterovirus EV71-2231 strain; format: functional, organism-based, Enterovirus A71; summary of the method: as §1
[21] = system: Enterovirus; experiment: Ratio of CC50 to that of IC50 against human enterovirus EV71-4643 strain; format: functional, Enterovirus A71
[22] = system: Enterovirus; experiment: Inhibitory concentration against human enterovirus EV71 (4643) genotype C; format: functional, organism-based, Viruses; summary of the method: as §1
[23] = system: Coxsackievirus; experiment: Inhibitory concentration against Coxsackievirus B2; format: functional, organism-based, Viruses; summary of the method: as §1
[24] = system: Enterovirus; experiment: Inhibitory concentration against human enterovirus EV71 (BrCr) genotype A; format: functional, organism-based, Viruses; summary of the method: as §1
[25] = system: Enterovirus; experiment: Inhibitory concentration against human enterovirus EV71 (2086) genotype C; format: functional, organism-based, Viruses; summary of the method: as §1
[26] = system: Enterovirus; experiment: Inhibitory concentration against Human Enterovirus 71; format: functional, organism-based, Viruses; summary of the method: as §1
[27] = In vitro inhibitory concentration against Coxsackievirus B4; format: functional, Viruses; summary of the method: as §1
[28] = In vitro inhibitory concentration against Echovirus 6; format: functional, Viruses
[29] = system: Enterovirus; experiment: In vitro inhibitory concentration against human enterovirus EV71; format: functional, organism-based, Viruses; summary of the method: as §1

SMILES: CC(C)C(CCOc1ccc(-c2ccc(Cl)cc2)cc1)CCN1CCN(c2ccncc2)C1=O (stereo unspecified)
CC50 [2]: > 25000 nM | pIC50 [7]: 5.68 | pIC50 [20]: < 4.60

SMILES: O=C1N(CCN(CCOc2ccc(-c3ccc(Cl)cc3)cc2)Cc2ccc(Cl)cc2)CCN1c1ccncc1
CC50 [2]: > 25000 nM | pIC50 [7]: < 4.60 | pIC50 [20]: < 4.60

SMILES: O=C1N(CCC(CCOc2ccc(-c3ccc(Cl)cc3)cc2)C(F)(F)F)CCN1c1ccncc1 (stereo unspecified)
CC50 [2]: > 12500 nM | pIC50 [7]: 6.13 | pIC50 [20]: 5.60

SMILES: Cc1cc(COc2ccc(-c3ccc(Cl)cc3)cc2)cc(CN2CCN(c3ccncc3)C2=O)c1
CC50 [2]: > 25000 nM | pIC50 [7]: 4.64 | pIC50 [20]: < 4.60

SMILES: CCC(CCOc1ccc(-c2ccc(Cl)cc2)cc1)CCN1CCN(c2ccncc2)C1=O (stereo unspecified)
CC50 [2]: > 25000 nM | pIC50 [7]: 6.77 | pIC50 [20]: 6.22

SMILES: O=C1N(CCC(CCOc2ccc(-c3ccc(Cl)cc3)cc2)Cc2ccccc2)CCN1c1ccncc1 (stereo unspecified)
CC50 [2]: > 10000 nM | pIC50 [7]: < 5.00 | pIC50 [20]: < 5.00

SMILES: N#Cc1ccc2c(c1)CCC(c1ccc(Cl)cc1)O2 (stereo unspecified)
pIC50 [27]: 6.49 | pIC50 [28]: 6.32 | pIC50 [29]: 6.35

SMILES: O=C1N(Cc2ccc(COc3ccc(-c4ccc(Cl)cc4)cc3)cc2)CCN1c1ccncc1
CC50 [2]: > 1250 nM | pIC50 [7]: < 5.90 | pIC50 [20]: < 5.90

Continued by rising pIC50 [7], values first:

pIC50 [7]: 6.80 | pIC50 [20]: 5.93
SMILES: O=C1N(Cc2cccc(COc3ccc(-c4ccc(Cl)cc4)cc3)c2)CCN1c1ccncc1
CC50 [2]: > 6250 nM

pIC50 [7]: 7.03 | pIC50 [20]: 6.14
SMILES: CC(C)(CCCOc1ccc(-c2ccc(Cl)cc2)cc1)CN1CCN(c2ccncc2)C1=O
CC50 [2]: 20000 nM

pIC50 [7]: 7.39 | pIC50 [20]: 6.85
SMILES: CC(C)(CCOc1ccc(-c2ccc(Cl)cc2)cc1)CCN1CCN(c2ccncc2)C1=O
CC50 [2]: > 25000 nM

pIC50 [1]: 7.12 | pIC50 [3]: < 4.90 | pIC50 [4]: 5.88 | pIC50 [5]: 7.15 | pIC50 [6]: 6.41 | pIC50 [7]: 7.42 | pIC50 [8]: < 4.90 | pIC50 [9]: < 4.90 | pIC50 [11]: < 4.90 | pIC50 [25]: 7.37 | pIC50 [13]: < 4.90 | pIC50 [14]: 5.89 | pIC50 [15]: 5.94 | pIC50 [16]: 7.04 | pIC50 [17]: < 4.90 | pIC50 [18]: < 4.90 | pIC50 [19]: < 4.90 | pIC50 [20]: 7.12 | pIC50 [26]: 7.42 | pIC50 [22]: 7.42 | pIC50 [23]: < 4.90 | pIC50 [24]: 6.89
SMILES: O=C1N(CCCCCOc2ccc(-c3ccc(Cl)cc3)cc2)CCN1c1ccncc1
CC50 [2]: 6250 nM

pIC50 [7]: 7.44 | pIC50 [20]: 6.64
SMILES: CC(CCCCOc1ccc(-c2ccc(Cl)cc2)cc1)N1CCN(c2ccncc2)C1=O (stereo unspecified)
CC50 [2]: 12500 nM

pIC50 [1]: 7.42 | pIC50 [3]: < 4.90 | pIC50 [4]: 5.58 | pIC50 [5]: 7.48 | pIC50 [6]: 7.40 | pIC50 [7]: 8.03 | pIC50 [8]: 6.05 | pIC50 [9]: 5.77 | pIC50 [10]: 5.91 | pIC50 [11]: 5.57 | pIC50 [13]: 5.54 | pIC50 [14]: 6.60 | pIC50 [15]: 5.88 | pIC50 [16]: 7.80 | pIC50 [17]: < 4.90 | pIC50 [18]: < 4.90 | pIC50 [19]: 5.10 | pIC50 [20]: 7.42 | pIC50 [22]: 8.03 | pIC50 [23]: < 4.90 | pIC50 [24]: 7.16
SMILES: CC(CCOc1ccc(-c2ccc(Cl)cc2)cc1)CCN1CCN(c2ccncc2)C1=O (stereo unspecified)
CC50 [2]: > 25000 nM | Selectivity index [12]: >657 | Selectivity index [21]: >2688

pIC50 [7]: 8.30 | pIC50 [20]: 7.70
SMILES: CC(CCCOc1ccc(-c2ccc(Cl)cc2)cc1)CN1CCN(c2ccncc2)C1=O (stereo unspecified)
CC50 [2]: > 25000 nM

pIC50 [7]: 8.55 | pIC50 [20]: 7.37
SMILES: CC(CCOc1ccc(-c2nnn(C)n2)cc1)CCN1CCN(c2ccncc2)C1=O (stereo unspecified)
CC50 [2]: > 25000 nM | Selectivity index [12]: >581 | Selectivity index [21]: >8928

pIC50 [7]: 8.85 | pIC50 [20]: 7.62
SMILES: CC(CCOc1ccc(-c2noc(C(F)(F)F)n2)cc1)CCN1CCN(c2ccncc2)C1=O (stereo unspecified)
CC50 [2]: > 25000 nM | Selectivity index [12]: >1041 | Selectivity index [21]: >17857
